Bioassay records (PubChem)
TRPC6 inh: mouse TRPC6 channel inhibitors, primary screen, cell-based, HEK293, membrane potential dye; ACh-evoked depolarization; stronger effect = lower value; Short transient receptor potential channel 6 (Mus musculus), Q61143; hit rate 1.1% among 310,000; B-score at 10 µM;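 active = B-score under library mean minus 3 SD, initial fluorescence not abnormally high, positive integrated signal ratio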;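 note: B-score derived from integrated fluorescence ratio over the kinetic read; more negative B-score means stronger inhibition of depolarization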
TRPC4 PAM: positive allosteric modulators of TRPC4, primary screen, cell-based, mouse TRPC4beta, HEK293 mu-opioid, Fluo-4 calcium; Short transient receptor potential channel 4 (Mus musculus), Q9QUQ5; B-score at 10 µM; DAMGO EC20, Fluo-4 Ca2+ flux; stronger effect = higher value; hit rate 0.42% among 310,000; AID 2227, 2009;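 active = B-score of calcium response area above 5 SD of library B-scores, with initial fluorescence ratio within 5 SD of library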;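 note: B-score of integrated fluorescence ratio over time as area under calcium response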
TRPC4 block: inhibitors of mouse TRPC4 channel, primary screen, Fluo4 calcium, HEK293 TRPC4beta/mu-opioid cells. Short transient receptor potential channel 4 (Mus musculus), Q9QUQ5. DAMGO-evoked Fluo4 calcium flux; stronger effect = lower value. B-score at 10 µM. hit rate 0.39% among 300,000;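 active = B-score over 3 SD under the library average, no early fluorescence shift, positive overall ratio signal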
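Signal: kinetic Fluo4 fluorescence imaging of calcium influx. Material: stable TRPC4beta/mu-opioid receptor HEK293 cells. Probe or stimulus: DAMGO in two steps, submaximal then maximal.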
TRPC6 act: mouse TRPC6 channel activators, primary screen, cell-based, HEK293, membrane potential dye; Short transient receptor potential channel 6 (Mus musculus), Q61143; HEK293-TRPC6 membrane potential dye fluorescence; stronger effect = higher value; B-score at 10 µM; hit rate 0.13% among 310,000;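 active = B-score of the integrated fluorescence ratio above library mean plus 3 SD, and starting fluorescence ratio within library mean plus 5 SD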;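 note: higher score means more depolarization so channel activation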
TRPC4 act: activators of mouse TRPC4 channel, primary screen, Fluo4 calcium, HEK293 TRPC4beta/mu-opioid cells. Short transient receptor potential channel 4 (Mus musculus), Q9QUQ5. Fluo4 calcium fluorescence; stronger effect = higher value. B-score at 10 µM. hit rate 0.49% among 310,000;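 active = B-score above 5 SD of library B-scores, and initial fluorescence ratio not above library mean plus 5 SD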;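 note: positive B-score marks a calcium rise read as TRPC4 activation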
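Assay system: HEK293 cells stably co-expressing mouse TRPC4beta and mu-opioid receptor / Timing: Fluo4 dye loading 45 min at room temperature, 110 s recording / Signal: Fluo4 calcium-sensitive dye fluorescence, kinetic, 1 Hz baseline / Read-out: integrated baseline-normalised fluorescence ratio, converted to per-well B score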
HEK293 MPD ctr: parental HEK293 membrane potential modulation, confirmation, counter-screen for TRPC6 modulator project, cell-based | shares compounds with TRPC6 inh | membrane potential dye fluorescence | membrane potential signal change, % at 10 µM | hit rate 51% among 2,400 | AID 488924, 2010;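 active = membrane potential signal moves up or down beyond 5 SD from buffer-only wells, on both duplicate plates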
HEK293 MPD ctr 2: second counter-screen for TRPC6 modulators: effect in parental HEK293 cells; shares compounds with TRPC6 inh; membrane potential dye fluorescence; after compound, maximal acetylcholine stimulation; inhibition, % at 10 µM; hit rate 14% among 2,400;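 active = membrane potential signal drops by more than 5 SD from the mean control signal, in both duplicate plates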;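 note: plate controls were acetylcholine ECmax control wells for no effect and buffer only wells for full effect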
TRPC4/MOR mod: TRPC4 modulation by TRPC6 hit compounds, confirmation, selectivity assay for TRPC6 modulator project, cell-based, HEK293 TRPC4/mu-opioid, membrane potential dye, mouse | shares compounds with TRPC6 inh | membrane potential fluorescence | percent change from control (negative = decrease, positive = increase), % at 10 µM | hit rate 69% among 2,400 | AID 488927, 2010;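 active = membrane potential signal moved up or down beyond 5 SD of buffer control wells, in both duplicate plates, actives on both sides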;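 note: plate controls were assay buffer wells for no effect and DAMGO maximal-effect wells for full effect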
TRPC4 ctr inh 2: second check of whether TRPC6 modulators also affect mouse TRPC4; inhibition, % at 10 µM; HEK293 TRPC4/mu-opioid, membrane potential dye fluorescence; stimulated with maximal-effect DAMGO; hit rate 55% among 2,400; shares compounds with TRPC6 inh;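 active = drop in membrane potential signal beyond 5 SD of the control wells in both duplicate plates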;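 note: TRPC4 counter screen for TRPC6 hits run under conditions tuned for TRPC6 not TRPC4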
TRPC6 block conf: mouse TRPC6 channel inhibitors, confirmation, HEK293 cells, membrane potential dye, duplicate. shares compounds with TRPC6 inh. ACh-evoked depolarization. inhibition, % at 10 µM. hit rate 43% among 3,300. AID 488960, 2010;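 active = fluorescence ratio falls more than 5 SD below the full-stimulation control mean, in both duplicate runs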;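 note: integrated fluorescence ratio of peak minus minimum over baseline after agonist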
TRPC6 act confirm: mouse TRPC6 channel activators, confirmation, HEK293 cells, membrane potential dye, duplicate. shares compounds with TRPC6 inh. hit rate 11% among 2,800. AID 488961, 2010. activation, % at 10 µM. HEK293-TRPC6 membrane potential dye fluorescence, FDSS;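 active = ratio signal rise beyond 5 SD above unstimulated control wells' mean, seen in both duplicate runs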;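 note: plate controls were buffer EC0 wells for no effect and acetylcholine ECmax response for full effect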
* hit, by the source's call; i = inactive; / = no result given. A selection: hits, their analogues and other compounds. The true share with any hit is near 2.3%.

SMILES	TRPC6 inh	TRPC4 PAM	TRPC4 block	TRPC6 act	TRPC4 act	HEK293 MPD ctr	HEK293 MPD ctr 2	TRPC4/MOR mod	TRPC4 ctr inh 2	TRPC6 block conf	TRPC6 act confirm
CC(C)(C)c1ccc(OCCCNC2CCCC2)cc1	-5.8*	i	i	i	i	209%*	62%*	47%*	40%*	66%*	/
COc1ccccc1/C=C/C=N/N1CCN(Cc2ccccc2)CC1	i	i	i	i	i	/	/	/	/	/	/
Cc1cc(C)c(OCCCCN2CCNCC2)c(C)c1	-5.7*	i	i	i	i	i	i	i	54%*	44%*	/
CCSc1nc(-c2ccccc2)nc2c1CCCC2	i	i	i	i	i	/	/	/	/	/	/
Clc1ccc(C2NCCc3sccc32)cc1 (stereo not drawn)	-5.9*	i	i	i	i	i	i	15%*	71%*	i	i
COCCNC(=O)CCSc1nc(-c2ccc(OC)cc2)cc(C(F)(F)F)n1	-5.6*	i	i	i	i	i	i	i	i	i	i
CCn1c(SCC(=O)Nc2ccc(Br)cn2)nnc1C1CC1	i	i	i	i	i	/	/	/	/	/	/
O=c1c2ccccc2ncn1-c1ccc([N+](=O)[O-])cc1[N+](=O)[O-]	i	i	i	i	i	/	/	/	/	/	/
[O-][N+]1=c2ccc(Nc3ccccc3)cc2=NC12CCCCC2	-6.7*	i	i	i	i	-206%*	i	-29%*	41%*	i	i
O=C(c1cc(Br)c[nH]1)N1CCSCC1	i	i	i	i	i	/	/	/	/	/	/
